Measurements: ChEMBL document CHEMBL5108036, “A concise SAR-analysis of antimicrobial cationic amphipathic barbiturates for an improved activity-toxicity profile” (Eur J Med Chem, 2022)
Active and inactive are the calls of the source. The rule behind the calls is not given here.

Legend:
[1] = test system: Erythrocyte; test: (§1) Hemolytic activity in human RBC measured after 1 hr by microplate reader method; assay type: toxicity, cell-based; settings: erythrocyte
Procedure, shortened: (§2)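 Human red blood cell lysis was used as the cytotoxicity read-out, expressed as EC50 in µg/mL. The highest concentration tested was 500 µM. Compounds were tested as di-TFA salts.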

[2] = Solubility in pure water; assay type: physicochemical
[3] = test system: Staphylococcus aureus; test: Antibacterial activity against Staphylococcus aureus ATCC 9144 incubated for 48 hrs and measured by broth microdilution assay; assay type: functional
Procedure, shortened: (§3)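 MICs in µg/mL were measured against the reference strains S. aureus ATCC 9144, B. subtilis 168, E. coli ATCC 25922 and P. aeruginosa ATCC 27853. Compounds were tested as di-TFA salts.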

[4] = test system: Escherichia coli; test: Antibacterial activity against Escherichia coli ATCC 25922 incubated for 48 hrs and measured by broth microdilution assay; assay type: functional; procedure, shortened: as §3
[5] = as §1; assay type: toxicity, cell-based, Erythrocyte; settings: human, human red blood cells (erythrocytes); procedure, shortened: as §2
[6] = Selectivity index, ratio HC50 for hemolytic activity in human RBC to MIC for antibacterial activity against Pseudomonas aeruginosa ATCC 27853; assay type: toxicity; settings: human red blood cells (erythrocytes)
Procedure, shortened: (§4)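 SI is the ratio of RBC lysis EC50 to MIC for each reference strain.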

[7] = test system: Pseudomonas aeruginosa; test: Antibacterial activity against Pseudomonas aeruginosa ATCC 27853 incubated for 48 hrs and measured by broth microdilution assay; assay type: functional; procedure, shortened: as §3
[8] = Selectivity index, ratio HC50 for hemolytic activity in human RBC to MIC for antibacterial activity against Bacillus subtilis 168; assay type: toxicity; settings: human red blood cells (erythrocytes); procedure, shortened: as §4
[9] = Selectivity index, ratio HC50 for hemolytic activity in human RBC to MIC for antibacterial activity against Escherichia coli ATCC 25922; assay type: toxicity; settings: human red blood cells (erythrocytes); procedure, shortened: as §4
[10] = test system: Bacillus subtilis; test: Antibacterial activity against Bacillus subtilis 168 incubated for 48 hrs and measured by broth microdilution assay; assay type: functional; procedure, shortened: as §3
[11] = Selectivity index, ratio HC50 for hemolytic activity in human RBC to MIC for antibacterial activity against Staphylococcus aureus ATCC 9144; assay type: toxicity; settings: human red blood cells (erythrocytes); procedure, shortened: as §4
[12] = test system: Escherichia coli; test: Disruption of inner membrane integrity in Escherichia coli K12 (ATCC MC1061) transfected with pCGLS-1 at 6.4 to 12.8 times MIC measured by luciferase based bioluminescence assay; assay type: functional, organism-based; settings: DDE = dose-dependent effect
Procedure, shortened: (§5)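 Membrane integrity was read with click beetle lucGR luciferase biosensor strains. Cell suspension containing 1 mM D-luciferin was added to the analytes. Luminescence was read every second for 180 s, normalized to an untreated water control and reported as RLU. At least three independent experiments were run.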

[13] = test system: Escherichia coli; test: Antibacterial activity against in Escherichia coli K12 (ATCC MC1061) transfected with pCGLS-1 assessed as decrease in cell viability at 25.6 to 51.2 ug/ml measured by NPN based fluorescence assay; assay type: functional, organism-based; settings: dose 25.6-51.2 µg/ml
Procedure, shortened: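 At the end of the NPN outer membrane assay in E. coli K12, a 10 µL sample was spotted on an agar plate to assess bacterial viability.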

[14] = test system: Bacillus subtilis; test: Antibacterial activity against Bacillus subtilis 168 (ATCC 23857) expressing lux operon in sacA locus (PliaG) assessed as decrease in bacterial viability at 3.2 to 51.2 ug/ml; assay type: functional, organism-based; settings: dose 3.2-51.2 µg/ml
Procedure, shortened: (§6)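 Biosensor strains (B. subtilis 168; E. coli K12) carry the Photorhabdus luminescens lux operon, so no substrate is added. Cell suspension, about 100-fold denser than in the MIC assay, was added to the analytes. Light was read every second for 180 s, normalized to an untreated water control and reported as RLU. At least three independent experiments were run.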

[15] = test system: Escherichia coli; test: Disruption of outer membrane integrity in Escherichia coli K12 (ATCC MC1061) transfected with pCGLS-1 at 3.2 ug/ml measured by NPN based fluorescence assay; assay type: functional, organism-based; settings: dose 3.2 µg/ml, DDE = dose-dependent effect
Procedure, shortened: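 E. coli K12 outer membrane permeability was measured by 1-N-phenylnaphthylamine uptake. Cell suspension with 20 µM NPN was added to the analytes. Fluorescence was read every second for 180 s, normalized to an untreated water control and reported as RFU. At least three independent experiments were run.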

[16] = test system: Escherichia coli; test: Antibacterial activity against Escherichia coli K12 (ATCC MC1061) transfected with pCGLS-1 assessed as decrease in bacterial viability at 3.2 to 51.2 ug/ml; assay type: functional, organism-based; settings: dose 3.2-51.2 µg/ml; procedure, shortened: as §6
[17] = test system: Bacillus subtilis; test: Disruption of inner membrane integrity in Bacillus subtilis 168 (ATCC 23857) at 1.56 to 50 ug/ml measured by luciferase based bioluminescence assay; assay type: functional, organism-based; settings: dose 1.56-50 µg/ml; procedure, shortened: as §5

Compound	EC50 [1]	solubility [2]	MIC [3]	MIC [4]	EC50 at 1 h [5]	selectivity ratio [6]	MIC [7]	selectivity ratio [8]	selectivity ratio [9]	MIC [10]	selectivity ratio [11]	Activity [12]	Activity [13]	Activity [14]	Activity [15]	Activity [16]	Activity [17]
Cl.Cl.N=C(N)NCCCN1C(=O)N(CCCNC(=N)N)C(=O)C(Cc2cc(C(F)(F)F)cc(C(F)(F)F)c2)(Cc2cc(C(F)(F)F)cc(C(F)(F)F)c2)C1=O	118 µg/mL	≤ 1000 µg/mL	2 µg/mL	8 µg/mL													
CC(C)(C)c1ccc(CC2(Cc3cc(Br)cc(Br)c3)C(=O)N(CCCNC(=N)N)C(=O)N(CCCNC(=N)N)C2=O)cc1.O=C(O)C(F)(F)F.O=C(O)C(F)(F)F (stereo not given)			1 µg/mL	2 µg/mL	169 µg/mL	11	16 µg/mL	169	85	1 µg/mL	169						
NCCCN1C(=O)N(CCCN)C(=O)C(Cc2ccc(Br)c(Cl)c2)(Cc2ccc(Br)c(Cl)c2)C1=O.O=C(O)C(F)(F)F.O=C(O)C(F)(F)F		< 1000 µg/mL	8 µg/mL	8 µg/mL	323 µg/mL	20	16 µg/mL	81	40	4 µg/mL	40						
NCCCCN1C(=O)N(CCCCN)C(=O)C(Cc2cc(Br)cc(Br)c2)(Cc2cc(Br)cc(Br)c2)C1=O.O=C(O)C(F)(F)F.O=C(O)C(F)(F)F			4 µg/mL	4 µg/mL	79 µg/mL	10	8 µg/mL	40	20	2 µg/mL	20						
Cl.Cl.NCCCN1C(=O)N(CCCN)C(=O)C(Cc2cc(C(F)(F)F)cc(C(F)(F)F)c2)(Cc2cc(C(F)(F)F)cc(C(F)(F)F)c2)C1=O	224 µg/mL	≤ 1000 µg/mL	8 µg/mL	8 µg/mL													
N=C(N)NCCCN1C(=O)N(CCCNC(=N)N)C(=O)C(Cc2ccc(Br)c(Cl)c2)(Cc2ccc(Br)c(Cl)c2)C1=O.O=C(O)C(F)(F)F.O=C(O)C(F)(F)F		< 1000 µg/mL	2 µg/mL	8 µg/mL	348 µg/mL		32 µg/mL			2 µg/mL							
O=C([O-])C(F)(F)F.O=C([O-])C(F)(F)F.O=C1N(CCCC[n+]2ccccc2)C(=O)C(Cc2cc(Br)cc(Br)c2)(Cc2cc(Br)cc(Br)c2)C(=O)N1CCCC[n+]1ccccc1			2 µg/mL	8 µg/mL	> 559 µg/mL		128 µg/mL	> 140	> 70	4 µg/mL	> 280						
N=C(N)NCCCCN1C(=O)N(CCCCNC(=N)N)C(=O)C(Cc2ccc(C(F)(F)F)cc2)(Cc2cc(Br)cc(Br)c2)C1=O.O=C(O)C(F)(F)F.O=C(O)C(F)(F)F (stereo not given)			2 µg/mL	2 µg/mL	161 µg/mL	10	16 µg/mL	40	81	4 µg/mL	81	Dde	Active	Active	Dde	Active	Active
N=C(N)NCCCCN1C(=O)N(CCCCNC(=N)N)C(=O)C(Cc2cc(Br)cc(Br)c2)(Cc2cc(Br)cc(Br)c2)C1=O.O=C(O)C(F)(F)F.O=C(O)C(F)(F)F			2 µg/mL	2 µg/mL	62 µg/mL	8	8 µg/mL	32	32	2 µg/mL	32						
NCCCN1C(=O)N(CCCN)C(=O)C(Cc2cc(C(F)(F)F)cc(C(F)(F)F)c2)(Cc2cc(C(F)(F)F)cc(C(F)(F)F)c2)C1=O.O=C(O)C(F)(F)F.O=C(O)C(F)(F)F		< 1000 µg/mL	8 µg/mL	8 µg/mL	176 µg/mL	23	8 µg/mL	46	23	4 µg/mL	23						
Cl.Cl.NCCCN1C(=O)N(CCCN)C(=O)C(Cc2ccc(Br)c(Cl)c2)(Cc2ccc(Br)c(Cl)c2)C1=O	271 µg/mL	≤ 1000 µg/mL	8 µg/mL	8 µg/mL													
N=C(N)NCCCN1C(=O)N(CCCNC(=N)N)C(=O)C(Cc2cc(C(F)(F)F)cc(C(F)(F)F)c2)(Cc2cc(C(F)(F)F)cc(C(F)(F)F)c2)C1=O.O=C(O)C(F)(F)F.O=C(O)C(F)(F)F	445 µg/mL	< 1000 µg/mL	4 µg/mL	8 µg/mL		28	16 µg/mL	222	56	2 µg/mL	111						
C[N+](C)(C)CCCCN1C(=O)N(CCCC[N+](C)(C)C)C(=O)C(Cc2cc(Br)cc(Br)c2)(Cc2cc(Br)cc(Br)c2)C1=O.O=C([O-])C(F)(F)F.O=C([O-])C(F)(F)F			4 µg/mL	128 µg/mL	> 539 µg/mL		256 µg/mL	> 67		8 µg/mL	> 135						
Cl.Cl.N=C(N)NCCCN1C(=O)N(CCCNC(=N)N)C(=O)C(Cc2ccc(Br)c(Cl)c2)(Cc2ccc(Br)c(Cl)c2)C1=O	291 µg/mL	< 1000 µg/mL	0.5 µg/mL	8 µg/mL													
N=C(N)NCCCN1C(=O)N(CCCNC(=N)N)C(=O)C(Cc2ccc3cc(Br)ccc3n2)(Cc2ccc3cc(Br)ccc3n2)C1=O.O=C(O)C(F)(F)F.O=C(O)C(F)(F)F			8 µg/mL	64 µg/mL	> 497 µg/mL		> 128 µg/mL	> 124		4 µg/mL	> 62						
N=C(N)NCCCN1C(=O)N(CCCNC(=N)N)C(=O)C(Cc2cc(Br)cc(Br)c2)(Cc2cc(Br)cc(Br)c2)C1=O.O=C(O)C(F)(F)F.O=C(O)C(F)(F)F			2 µg/mL	4 µg/mL	187 µg/mL	23	8 µg/mL	93	47	2 µg/mL	93						
